We go through two molecules from ChEMBL document CHEMBL3774344, “Role of a Preorganized Scaffold Presenting Four Residues of a GM-3 Lactone Mimetic on Melanoma Progression” (2016).

In assay [1] the test system is A-375. The assay is described as follows: Antimigratory activity against human A375 cells at 50 uM after 24 hrs in presence cancer associated fibroblast by 2D-migration assay. The class given is functional, cell-based. Summed up: (§1)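 A375 cells incubated under hypoxia (1% O2) with conditioned medium from CAFs (derived ex vivo from aggressive human melanoma) or HDFs, with or without 50 μM compound. Cells then assayed for 2D migration or invasion through reconstituted Matrigel barrier in Boyden chambers.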

Assay [2] relates to A-375. As to the kind of experiment: Antiinvasion activity in human A375 cells at 50 uM after 24 hrs in presence of cancer associated fibroblast by Boyden invasion assay. It counts as functional, cell-based. The essentials:
as §1

The test system of assay [3] is A-375. The assay is described as follows: Inhibition of cell adhesion in human A375 cells at 50 uM measured from 1 to 3 hrs in presence of fibronectin by crystal violet staining based assay. It counts as functional. The essentials: (§2)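 A375 cells treated with 50 μM compound, then allowed to adhere to fibronectin-coated dishes for varying times up to 4 h, with no-fibronectin comparison. Percentage of adhered cells scored by crystal violet. At least three independent experiments; mean and SD.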

A short description of assay [4]: Antitumor activity against mouse B16F10 cells xenografted in C57BL/6 mouse assessed as reduction in tumor volume at 400 ug, ip administered on day 0 to 72 followed by tumor implantation on day 69 measured every 2 to 3 days relative to PBS-treated control. More on the design: scale not given: the % may be the effect or the level left.
Assay [5] concerns A-375. As to the kind of experiment: Induction of apoptosis in serum-starved human A375 cells after 24 hrs by AnnexinV/PI-staining based flow cytometric analysis. The class given is functional, cell-based. Summed up: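 A375 cells serum-starved, detached and held in suspension for 24 h with compound. Apoptotic fraction measured by Annexin V–PI staining. At least three independent experiments; mean and SD.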
In general terms: Flow cytometry measures light scatter and fluorescence of single cells or particles in a stream.

For assay [6], the system named is A-375. The assay is described as follows: Inhibition of cell adhesion in human A375 cells at 50 uM measured after 4 hrs in presence of fibronectin by crystal violet staining based assay. The class given is functional. The note with it: A-375, 4 h. Summed up:
as §2

The subject of assay [7] is A-375. The assay is described as follows: Inhibition of cell migration in human A375 cells at 50 uM after 24 hrs by 2D-migration assay in presence of 10% serum. It counts as functional. Particulars: A-375, 24 h. Summed up:
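Cells treated with 50 μM compound, then allowed to migrate 24 h toward 10% serum chemoattractant. Cells counted in a randomly chosen field per filter. At least three independent experiments; mean and SD.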

The test system of assay [8] is A-375. As to the kind of experiment: Inhibition of cell invasion in human A375 cells at 50 uM after 24 hrs by Boyden invasion assay in presence of 10% serum. The class given is functional. Particulars: A-375, 24 h. Summed up: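 Cells treated with 50 μM compound, then placed in Boyden chambers (8 μm pores) with Matrigel 3D barrier and allowed to invade toward 10% serum for 24 h. Cells crossing the filter counted. At least three independent experiments; mean and SD.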

The source made the active and inactive calls. No cut-off for these calls is given here. Where only a bound is given, the exact number is not on record here.

Regarding `CCCOc1c2cc(CCCn3cc(CCO[C@H]4O[C@H](CO)[C@H](O)C5=C4SC[C@]4(C[C@@H](O)[C@@H](O)[C@@H]([C@@H](O)CO)O4)O5)nn3)cc1Cc1cc(CCCn3cc(CCO[C@H]4O[C@H](CO)[C@H](O)C5=C4SC[C@]4(C[C@@H](O)[C@@H](O)[C@@H]([C@@H](O)CO)O4)O5)nn3)cc(c1OCCC)Cc1cc(CCCn3cc(CCO[C@H]4O[C@H](CO)[C@H](O)C5=C4SC[C@]4(C[C@@H](O)[C@@H](O)[C@@H]([C@@H](O)CO)O4)O5)nn3)cc(c1OCCC)Cc1cc(CCCn3cc(CCO[C@H]4O[C@H](CO)[C@H](O)C5=C4SC[C@]4(C[C@@H](O)[C@@H](O)[C@@H]([C@@H](O)CO)O4)O5)nn3)cc(c1OCCC)C2`, the outcome with A-375 [1] and in the assay with A-375 [2] was Active.
Consider `CC(C)=NOCC(=O)NCCCC[C@@H]1NC(=O)[C@H](CCCCNC(=O)CCCCC(=O)NCCCCCCO[C@H]2O[C@H](CO)[C@H](O)C3=C2SC[C@]2(C[C@@H](O)[C@@H](O)[C@@H]([C@H](O)CO)O2)O3)NC(=O)CNC(=O)[C@@H]2CCCN2C(=O)[C@H](CCCCNC(=O)CCCCC(=O)NCCCCCCO[C@@H]2O[C@@H](CO)[C@@H](O)C3=C2SC[C@@]2(C[C@@H](O)[C@@H](O)[C@@H]([C@H](O)CO)O2)O3)NC(=O)[C@H](C)NC(=O)[C@H](CCCCNC(=O)CCCCC(=O)NCCCCCCO[C@H]2O[C@H](CO)[C@H](O)C3=C2SC[C@]2(C[C@H](O)[C@H](O)[C@H]([C@@H](O)CO)O2)O3)NC(=O)CNC(=O)[C@@H]2CCCN2C(=O)[C@H](CCCCNC(=O)CCCCC(=O)NCCCCCCO[C@@H]2O[C@@H](CO)[C@@H](O)C3=C2SC[C@@]2(C[C@H](O)[C@H](O)[C@H]([C@@H](O)CO)O2)O3)NC1=O`, for which the inhibition (in general, how much of the control response was suppressed) at 50 µM with A-375 [3] was ≤ 30%; in the assay on A-375 [6], 50%; with A-375 [7], 30%; in the assay on A-375 [8], 30%. Besides, the Activity in assay [4] is listed as >50%. Further, the result with A-375 [1], with A-375 [5] and with A-375 [2] was Active.
